According to PMC2787731 (Biochimica et biophysica acta, 2009):
Where “and” joins values, the source holds several entries; their conditions need not be identical. Equal entries are not always repeated. Entries after “also recorded” stand apart in the source; their conditions may differ. Where two headings read alike, the source gives them in different places.

Experiments:
[1] = molecular target: T1, recombinant CES1 (Homo sapiens, UniProt P23141); assay: Inhibition of carboxylesterase activity of recombinant human CES1; format: biochemical; details: for Inhibition of carboxylesterase activity of CES1 / Effect on carboxylesterase activity of recombinant CES1 (in words) / Mode of inhibition of recombinant CES1: pNPV; for Inhibition of carboxylesterase activity of CES1: concentration not given; for Mode of inhibition of recombinant CES1: curve fit of fractional inhibition, Dixon plots
T1 sequence (P23141 18-567): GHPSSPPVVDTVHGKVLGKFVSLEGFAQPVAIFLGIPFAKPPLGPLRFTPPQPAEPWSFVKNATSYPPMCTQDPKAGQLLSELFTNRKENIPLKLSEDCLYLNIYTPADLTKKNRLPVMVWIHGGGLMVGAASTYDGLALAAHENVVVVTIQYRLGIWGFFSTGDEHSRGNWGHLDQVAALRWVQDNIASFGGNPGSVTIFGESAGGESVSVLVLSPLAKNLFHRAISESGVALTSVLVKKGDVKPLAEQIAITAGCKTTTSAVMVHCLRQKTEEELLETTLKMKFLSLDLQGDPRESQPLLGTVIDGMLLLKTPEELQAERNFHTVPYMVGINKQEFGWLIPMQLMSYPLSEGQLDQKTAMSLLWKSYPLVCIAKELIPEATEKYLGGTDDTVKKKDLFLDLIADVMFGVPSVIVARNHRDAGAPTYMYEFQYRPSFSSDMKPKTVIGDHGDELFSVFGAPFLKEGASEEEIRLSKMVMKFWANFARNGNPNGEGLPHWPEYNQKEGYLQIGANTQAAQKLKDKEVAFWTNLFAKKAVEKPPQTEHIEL

[2] = molecular target: T2, carboxylesterase activity of THP1 cell lysates (Homo sapiens, UniProt P23141); assay: Inhibition of carboxylesterase activity of THP1 cell lysates; format: biochemical
T2 sequence (P23141 18-567): T1 sequence (P23141 18-567)

[3] = system: THP1 macrophage foam cells; format: cell-based, human; details: 10 μM; for Change in intracellular cholesteryl esters vs vehicle control: BSA only acceptor
[4] = molecular target: T3, recombinant CES2 (Homo sapiens, UniProt O00748); assay: Inhibition of recombinant CES2 activity; format: biochemical
T3 sequence (O00748 27-559): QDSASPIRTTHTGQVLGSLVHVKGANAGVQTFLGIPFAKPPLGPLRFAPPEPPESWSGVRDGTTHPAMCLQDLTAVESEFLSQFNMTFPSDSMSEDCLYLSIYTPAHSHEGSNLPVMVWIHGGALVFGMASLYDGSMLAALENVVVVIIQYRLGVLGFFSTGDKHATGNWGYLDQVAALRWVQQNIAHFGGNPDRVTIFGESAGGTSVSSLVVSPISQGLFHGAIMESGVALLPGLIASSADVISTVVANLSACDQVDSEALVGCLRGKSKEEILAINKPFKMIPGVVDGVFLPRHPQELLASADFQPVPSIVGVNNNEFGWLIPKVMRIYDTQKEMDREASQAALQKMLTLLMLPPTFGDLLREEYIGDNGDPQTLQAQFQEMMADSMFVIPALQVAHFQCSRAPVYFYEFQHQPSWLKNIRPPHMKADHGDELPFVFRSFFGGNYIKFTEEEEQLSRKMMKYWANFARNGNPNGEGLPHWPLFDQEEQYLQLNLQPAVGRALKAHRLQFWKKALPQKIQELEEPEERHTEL

[5] = molecular target: T1, recombinant CES1; assay: Activity-based probe; format: biochemical
How it was run: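 Recombinant human CES1 was expressed in baculovirus-infected Spodoptera frugiperda cells and purified. The enzyme was preincubated with test compound for 30 min and then treated with the activity-based probe fluorophosphonate-biotin. IC50 was estimated from probe labelling.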

[6] = cited from earlier work
[7] = molecular target: T1, recombinant CES1; format: biochemical; details: read-out: Inhibition of CES1 hydrolytic activity toward trans-permethrin, 20 μM AA; trans-permethrin 50 μM; 2% (w/v) fatty acid-free bovine serum albumin added
[8] = molecular target: T4, rat CES1 ortholog (Hydrolase A) (Rattus norvegicus, UniProt P16303); assay: Inhibition of rat CES1 ortholog; format: biochemical
T4 sequence (P16303 19-565): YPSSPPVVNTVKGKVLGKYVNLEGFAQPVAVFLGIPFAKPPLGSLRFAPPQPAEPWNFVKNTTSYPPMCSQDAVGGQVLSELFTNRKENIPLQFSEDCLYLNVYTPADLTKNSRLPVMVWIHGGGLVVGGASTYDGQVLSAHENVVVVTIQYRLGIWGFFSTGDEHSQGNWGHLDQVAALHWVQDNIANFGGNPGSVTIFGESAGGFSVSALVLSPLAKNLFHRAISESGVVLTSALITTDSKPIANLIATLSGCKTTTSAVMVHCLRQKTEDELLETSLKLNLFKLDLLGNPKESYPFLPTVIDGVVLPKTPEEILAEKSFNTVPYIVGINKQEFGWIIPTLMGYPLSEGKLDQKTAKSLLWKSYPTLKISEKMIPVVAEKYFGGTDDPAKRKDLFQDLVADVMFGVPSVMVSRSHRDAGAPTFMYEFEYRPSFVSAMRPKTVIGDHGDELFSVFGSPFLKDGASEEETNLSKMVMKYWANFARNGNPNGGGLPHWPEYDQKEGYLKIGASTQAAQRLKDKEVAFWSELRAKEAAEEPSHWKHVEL

[9] = system: intracellular carboxylesterase activity of THP1 cells; assay: Intracellular carboxylesterase activity in intact THP1 monocytes; format: cell-based, human; details: 10 μM, 80 min, pNPV
[10] = read-out: CES1 IC50, recombinant CES1, pNPV 500 μM, 15 min preincubation at 37°C
[11] = CES1 IC50, recombinant CES1, pNPV 500 μM, 15 min preincubation at 37°C
[12] = Cell lysate IC50, THP1 cell lysate, pNPV 500 μM, 15 min preincubation at 37°C

Structure (SMILES): CC(C)CCC[C@@H](C)[C@H]1CC[C@H]2[C@@H]3C(=O)C=C4C[C@@H](O)CC[C@]4(C)[C@H]3CC[C@]12C [7-ketocholesterol]
- Inhibition of carboxylesterase activity of CES1 [1]: < 15%
- Inhibitory effect on carboxylesterase activity of THP1 cell lysates (in words) ([2]; pNPV): little inhibitory activity; also recorded: minimal inhibitory effect

Structure (SMILES): CCCCC/C=C\CC1OC1C/C=C\C/C=C\CCCC(=O)O (stereo not drawn) [11,12-EET, 11,12-Epoxy-5Z,8Z,14Z-eicosatrienoic acid]
- IC50 [1, 10]: 27 ± 1 µM

Structure (SMILES): CCCCCC1OC1C/C=C\C/C=C\C/C=C\CCCC(=O)O (stereo not drawn) [14,15-EET]
- IC50 [1, 10]: 38 ± 1 µM

Structure (SMILES): CCCCC/C=C/C=C1/C(=O)C=C[C@@H]1C/C=C\CCCC(=O)O [15-deoxy-Δ^12,14-Prostaglandin J2]
- IC50 [1, 10]: 13 ± 3 µM

Structure (SMILES): CC(C)CC[C@@H](O)[C@@H](C)[C@H]1CC[C@H]2[C@@H]3CC=C4C[C@@H](O)CC[C@]4(C)[C@H]3CC[C@]12C [22(R)-HC, 22(R)-hydroxycholesterol]
- Effect on carboxylesterase activity of recombinant CES1 (in words) [1]: minimal activity
- Change in free cholesterol levels vs vehicle control ([3]; 12 h): No change
- Change in intracellular cholesteryl esters vs vehicle control ([3]; 12 h): significant reduction
- Inhibition of carboxylesterase activity of THP1 cell lysate ([2]; 50 μM oxysterol, pNPV): ~ 30%
- Inhibitory effect on carboxylesterase activity of THP1 cell lysates (in words) ([2]; pNPV): little inhibitory activity

Structure (SMILES): CC(C)[C@@H](O)CC[C@@H](C)[C@H]1CC[C@H]2[C@@H]3CC=C4C[C@@H](O)CC[C@]4(C)[C@H]3CC[C@]12C [24(S)-HC, 24(S)-hydroxycholesterol]
- Inhibitory effect on carboxylesterase activity of THP1 cell lysates (in words) ([2]; pNPV): minimal inhibitory effect
- Inhibitory effect on carboxylesterase activity of THP1 cell lysates (in words) ([2]; pNPV, listed as 24(S)-hydroxycholesterol): little inhibitory activity

Structure (SMILES): C[C@H](CCCC(C)(C)O)[C@H]1CC[C@H]2[C@@H]3CC=C4C[C@@H](O)CC[C@]4(C)[C@H]3CC[C@]12C [25-HC, 25-hydroxycholesterol]
- Inhibition of carboxylesterase activity of CES1 [1]: < 15%
- Inhibitory effect on carboxylesterase activity of THP1 cell lysates (in words) ([2]; pNPV): minimal inhibitory effect
- Inhibitory effect on carboxylesterase activity of THP1 cell lysates (in words) ([2]; pNPV, listed as 25-hydroxycholesterol): little inhibitory activity

Structure (SMILES): C[C@@H](CO)CCC[C@@H](C)[C@H]1CC[C@H]2[C@@H]3CC=C4C[C@@H](O)CC[C@]4(C)[C@H]3CC[C@]12C [27-HC, 27-hydroxycholesterol]
- IC50 [4]: > 5 µM
- IC50 [1]: 0.05 ± 0.02 µM
- Ki ([1]; Kiapp, recombinant CES1, ester substrate 4-MUBA, data not shown): 0.0104 ± 0.0013 µM
- Ki ([1]; Kiapp, recombinant CES1, substrate pNPV, 15 min preincubation with enzyme): 0.01 µM and 0.0101 µM
- Mode of inhibition of recombinant CES1 [1]: partial non-competitive inhibitor
- inhibition at 0.5 µM ([1]; read-out: Maximum inhibition of CES1 activity): ~67%
- Change in intracellular cholesteryl esters vs vehicle control ([3]; 12 and 24 h): no significant changes
- Change in free cholesterol levels vs vehicle control ([3]; 12 h): significantly reduced
- IC50 [5]: 0.04 ± 0.02 µM
- Predicted solubility limit in aqueous solution [6]: 0.52 µM
- Inhibition of carboxylesterase activity of THP1 cell lysate ([2]; 50 μM oxysterol, pNPV): ~ 78%
- IC50 ([2]; IC50, carboxylesterase activity of THP1 whole-cell lysates, THP1 whole-cell lysates, pNPV): 0.033 µM

Structure (SMILES): CCCCC/C=C\C/C=C\C/C=C\C/C=C\CCCC(=O)O [AA, 5Z,8Z,11Z,14Z-Eicosatetraenoic acid]
- IC50 [4]: > 100 µM
- Ki [1]: 1.7 µM
- IC50 [1, 11]: 2 ± 1 µM
- Mode of inhibition of recombinant CES1 [1]: noncompetitive inhibition model
- inhibition at 20 µM [7]: 14%
- IC50 [8]: 50 µM
- IC50 toward rat CES1 relative to the human enzyme ([8]; rat vs human CES1): 25 fold
- Inhibition of carboxylesterase activity of THP1 cell lysate ([2]; 100 μM fatty acid, pNPV): ~ 90%
- IC50 [2, 12]: 4 ± 1 µM

Structure (SMILES): CCCCC[C@H](O)/C=C/[C@H]1[C@H](O)CC(=O)[C@@H]1C/C=C\CCCC(=O)O [Prostaglandin E2]
- IC50 [1, 11]: > 100 µM

Structure (SMILES): CCCCC[C@H](O)/C=C/[C@@H]1[C@@H](C/C=C\CCCC(=O)O)[C@@H](O)C[C@H]1O [Prostaglandin F2α]
- IC50 [1, 11]: > 100 µM

Structure (SMILES): C[C@H](CCC(=O)O)[C@H]1CC[C@H]2[C@@H]3[C@H](O)C[C@@H]4C[C@H](O)CC[C@]4(C)[C@H]3C[C@H](O)[C@]12C [cholate]
- IC50 ([1]; read-out: IC50, CES1 enzyme activity, data not shown): ~7000 µM

Structure (SMILES): CC(C)CCC[C@@H](C)[C@H]1CC[C@H]2[C@@H]3CC=C4C[C@@H](O)CC[C@]4(C)[C@H]3CC[C@]12C [cholesterol]
- Effect on carboxylesterase activity of recombinant CES1 (in words) [1]: almost no effect
- Inhibitory effect on carboxylesterase activity of THP1 cell lysates (in words) ([2]; pNPV): little inhibitory activity; also recorded: no inhibitory effect

Structure (SMILES): C[C@H](CC[C@@H]1OC1(C)C)[C@H]1CC[C@H]2[C@@H]3CC=C4C[C@@H](O)CC[C@]4(C)[C@H]3CC[C@]12C [epoxycholesterol, 24(S),25-epoxycholesterol]
- Change in free cholesterol levels vs vehicle control ([3]; 12 and 24 h): reduced
- Change in intracellular cholesteryl esters vs vehicle control ([3]; 12 and 24 h): no significant changes
- Inhibition of carboxylesterase activity of THP1 cell lysate ([2]; 50 μM oxysterol, pNPV): ~ 70%
- IC50 [2, 12]: 8.1 µM

Structure (SMILES): CCCCC/C=C\C/C=C\CCCCCCCC(=O)O [linoleic acid, 9Z,12Z-Octadecadienoic acid]
- IC50 [1, 11]: 9 ± 6 µM
- IC50 [2, 12]: 20 ± 3 µM

Structure (SMILES): CCCCCCCCCCCCCC(=O)O [myristic acid, Tetradecanoic acid]
- IC50 [1, 11]: 9 ± 3 µM
- IC50 [2, 12]: 28 ± 4 µM

Structure (SMILES): CCCC/C=C\CCCCCCCC(=O)O [myristoleic acid, 9Z-Tetradecenoic acid]
- IC50 [1, 11]: 12 ± 2 µM
- IC50 [2, 12]: 23 ± 6 µM

Structure (SMILES): CCCCCCCC/C=C\CCCCCCCC(=O)O [oleic acid, 9Z-Octadecenoic acid]
- IC50 [1, 11]: 7 ± 3 µM
- IC50 [2, 12]: 11 ± 4 µM

Structure (SMILES): CCCCCCCCCCCCCCCC(=O)O [palmitic acid, Hexadecanoic acid]
- IC50 [1, 11]: 25 ± 13 µM
- IC50 [2, 12]: > 100 µM

Structure (SMILES): CCOP(=O)(OCC)Oc1ccc([N+](=O)[O-])cc1 [paraoxon]
- Inhibition of intracellular carboxylesterase activity [9]: 87%

Structure (SMILES): CCCCCCCCCCCCCCCCCC(=O)O [stearic acid, Octadecanoic acid]
- IC50 [1, 11]: > 100 µM
- IC50 [2, 12]: > 100 µM

Structure (SMILES): CCCCC/C=C\C/C=C\C/C=C\CCCCC(=O)O [γ-linolenic acid, 6Z,9Z,12Z-Octadecatrienoic acid]
- IC50 [1, 11]: 19 ± 10 µM
- IC50 [2, 12]: 23 ± 3 µM
